Data on 6 molecules can be found in ChEMBL document CHEMBL4052586, “Design of Potent and Selective Cathepsin G Inhibitors Based on the Sunflower Trypsin Inhibitor-1 Scaffold” (J Med Chem, 2017).

Calls of active or inactive are those of the source. The rule behind the calls is not given here. Positions of bridges follow the written chain, without caps; N, C: chain ends. Non-standard residues stand in square brackets, D forms with d. Residues, ends and D or L forms follow the SMILES beside them. ξ: configuration not given here. Phe(4-guanidino) = N=C(N)Nc1ccc(C[C@H](N)C(=O)O)cc1; ξNle = CCCCC(N)C(=O)O

Test [1] in a line: Inhibition of bovine trypsin using Tos-GPR-AMC as substrate preincubated for 30 mins followed by substrate addition.
In the next test the target is T1, Cathepsin G (Homo sapiens, UniProt P08311).
T1 sequence (P08311 whole entry): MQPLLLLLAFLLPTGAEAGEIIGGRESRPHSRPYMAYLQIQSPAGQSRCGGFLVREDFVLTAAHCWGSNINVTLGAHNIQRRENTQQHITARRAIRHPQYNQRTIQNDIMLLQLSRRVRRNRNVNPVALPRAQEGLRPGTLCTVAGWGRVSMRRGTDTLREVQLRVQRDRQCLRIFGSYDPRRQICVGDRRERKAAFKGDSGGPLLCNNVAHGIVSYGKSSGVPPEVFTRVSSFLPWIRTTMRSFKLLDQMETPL
As to the kind of experiment: Inhibition of human cathepsin G using Suc-AAPF-MCA as substrate after 30 mins.

The species entered for test [2] is Homo sapiens. As to the kind of experiment: Selectivity ratio of Ki for human PR3 to Ki for human cathepsin G. Put shortly: (§1)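 Each Ki was determined after 30 min room-temperature protease–inhibitor equilibration, with chromogenic (405 nm) or fluorogenic (360/460 nm) substrate readout in Tris/NaCl buffer pH 8.0. Morrison Ki was fitted by non-linear regression, three independent triplicate experiments, and the off-target Ki was divided by the cathepsin G Ki.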

Test [3] can be described thus: Selectivity ratio of Ki for bovine chymotrypsin to Ki for human cathepsin G. An outline of the steps: as §1
Another test deals with T2, Chymase (Rattus norvegicus, UniProt P50339).
T2 sequence (P50339 whole entry): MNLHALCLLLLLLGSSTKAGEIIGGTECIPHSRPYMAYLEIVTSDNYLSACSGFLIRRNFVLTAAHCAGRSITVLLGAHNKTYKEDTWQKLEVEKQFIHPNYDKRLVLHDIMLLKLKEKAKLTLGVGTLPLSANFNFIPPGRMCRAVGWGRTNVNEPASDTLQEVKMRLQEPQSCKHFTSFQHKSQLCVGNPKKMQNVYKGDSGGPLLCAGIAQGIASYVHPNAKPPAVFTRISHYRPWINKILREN
As to the kind of experiment: Inhibition of rat mast cell chymase using Suc-AAPF-pNA as substrate after 30 mins. Put shortly: (§2)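 Inhibitor and protease were preincubated 30 min at room temperature. pNA substrate release was read at 405 nm for 5 min in 0.15 M NaCl, 0.1 M Tris·HCl pH 8.0, 0.005% Triton X-100, with 10% acetonitrile. Morrison Ki was obtained by non-linear regression from three independent triplicate experiments.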

The target in test [4] is T3, Myeloblastin (Homo sapiens) (UniProt P24158).
T3 sequence (whole entry): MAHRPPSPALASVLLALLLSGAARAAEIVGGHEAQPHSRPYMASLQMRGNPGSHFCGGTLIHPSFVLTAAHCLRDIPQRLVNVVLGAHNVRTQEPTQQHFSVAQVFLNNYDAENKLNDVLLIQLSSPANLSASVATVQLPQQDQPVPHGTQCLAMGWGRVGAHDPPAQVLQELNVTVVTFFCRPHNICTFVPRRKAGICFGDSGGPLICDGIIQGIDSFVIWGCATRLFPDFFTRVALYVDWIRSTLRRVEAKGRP
As to the kind of experiment: Inhibition of human PR3 at 10000 nM using Suc(OMe)-AAPV-MCA as substrate after 30 mins relative to control.

The next test has as its target T4, Neutrophil elastase (Homo sapiens, UniProt P08246).
T4 sequence (P08246 whole entry): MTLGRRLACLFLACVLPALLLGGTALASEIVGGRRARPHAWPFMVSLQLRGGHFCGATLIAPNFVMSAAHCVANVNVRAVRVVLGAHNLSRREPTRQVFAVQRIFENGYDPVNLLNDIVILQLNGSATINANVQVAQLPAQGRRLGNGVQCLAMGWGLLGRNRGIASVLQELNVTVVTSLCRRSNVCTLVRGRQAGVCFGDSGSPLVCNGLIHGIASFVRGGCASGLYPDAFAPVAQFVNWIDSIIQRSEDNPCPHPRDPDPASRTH
As to the kind of experiment: Inhibition of human neutrophil elastase using Suc(OMe)-AAPV-pNA as substrate after 30 mins. Put shortly: as §2

A short description of test [5]: Selectivity ratio of Ki for rat mast cell chymase to Ki for human cathepsin G. An outline of the steps:
as §1

The target in a further test is T5, Myeloblastin (Homo sapiens, UniProt P24158).
T5 sequence (P24158 whole entry): T3 sequence (whole entry)
As to the kind of experiment: Inhibition of human PR3 using Suc(OMe)-AAPV-MCA as substrate after 30 mins. An outline of the steps:
(§3)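 Protease and inhibitor equilibrated 30 min at room temperature, then MCA substrate added in assay buffer (0.15 M NaCl, 0.1 M Tris·HCl pH 8.0, 0.005% Triton X-100). Fluorescence was read at ex 360/em 460 nm over 10 min. Morrison Ki was fitted by non-linear regression from three independent triplicate experiments.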

Test [6] is filed under the species Homo sapiens. As to the kind of experiment: Selectivity ratio of Ki for recombinant KLK7 (unknown origin) to Ki for human cathepsin G. An outline of the steps:
as §1

A further test has as its target Kallikrein-7 (Homo sapiens, UniProt P49862). As to the kind of experiment: Inhibition of recombinant KLK7 (unknown origin) expressed in zymogen form in Pichia pastorisstrain X-33 using KHLY-pNA as substrate after 30 mins. An outline of the steps:
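Pro-KLK7 from Pichia supernatant was cation-exchange purified, activated with enterokinase (37°C, 2 h), repurified, and active-site titrated with α1-antitrypsin. After 30 min room-temperature equilibration with inhibitor, pNA hydrolysis was followed at 405 nm for 5 min in Tris/NaCl/Triton buffer pH 8.0 with 10% acetonitrile. Morrison Ki came from three independent triplicate runs.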

Test [7] is described as follows: Inhibition of bovine chymotrypsin using Suc(OMe)-AAPV-MCA as substrate after 30 mins. Also on record: species or system Bos taurus. An outline of the steps:
as §3

The species named for test [8] is Homo sapiens. As to the kind of experiment: Selectivity ratio of Ki for human neutrophil elastase to Ki for human cathepsin G. Put shortly:
as §1

The species entered for the next test is Bos taurus. As to the kind of experiment: Inhibition of bovine chymotrypsin at 10000 nM using Suc(OMe)-AAPV-MCA as substrate after 30 mins relative to control.
Test [9] has as its target T6, Prothrombin (Homo sapiens, UniProt P00734). As to the kind of experiment: Inhibition of human alpha-thrombin at 10000 nM using Glt-Gly-Arg-MCA as substrate after 30 mins.
Test [10] is filed under the species Homo sapiens. As to the kind of experiment: Selectivity ratio of Ki for human plasmin to Ki for human cathepsin G. Put shortly:
as §1

The species named for test [11] is Homo sapiens. As to the kind of experiment: Selectivity ratio of Ki for human alpha-thrombin to Ki for human cathepsin G. An outline of the steps: as §1
Test [12] deals with T7, Cathepsin G (Homo sapiens) (UniProt P08311).
T7 sequence (whole entry): T1 sequence (P08311 whole entry)
As to the kind of experiment: Inhibition of human cathepsin G assessed as decrease in angiotensin-2 generation from angiotensin-1 at 100 nM after 1.5 to 3 hrs by RP-UPLC/mass spectroscopic method. Particulars: in the assay text read “1.5 to 5 hrs” for “1.5 to 3 hrs”. Put shortly:
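Cathepsin G (10 nM) was incubated with angiotensin I (10 µM) in assay buffer, with or without inhibitor at 100 nM. Aliquots were taken at 1.5, 3 and 5 h and quenched with 2% TFA. Angiotensin I cleavage and angiotensin II formation were analysed by RP-UPLC and electrospray mass spectrometry.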

A short description of test [13]: Selectivity ratio of Ki for bovine trypsin to Ki for human cathepsin G. An outline of the steps: as §1
Test [14] deals with T6, Prothrombin. As to the kind of experiment: Inhibition of human alpha-thrombin using Glt-Gly-Arg-MCA as substrate after 30 mins. An outline of the steps:
as §3

For test [15], the target named is T8, Plasminogen (Homo sapiens, UniProt P00747). As to the kind of experiment: Inhibition of human plasmin at 10000 nM using Ac-RM(O2)YRpNA as substrate after 30 mins.
T8 sequence (P00747 97-580 limits assumed): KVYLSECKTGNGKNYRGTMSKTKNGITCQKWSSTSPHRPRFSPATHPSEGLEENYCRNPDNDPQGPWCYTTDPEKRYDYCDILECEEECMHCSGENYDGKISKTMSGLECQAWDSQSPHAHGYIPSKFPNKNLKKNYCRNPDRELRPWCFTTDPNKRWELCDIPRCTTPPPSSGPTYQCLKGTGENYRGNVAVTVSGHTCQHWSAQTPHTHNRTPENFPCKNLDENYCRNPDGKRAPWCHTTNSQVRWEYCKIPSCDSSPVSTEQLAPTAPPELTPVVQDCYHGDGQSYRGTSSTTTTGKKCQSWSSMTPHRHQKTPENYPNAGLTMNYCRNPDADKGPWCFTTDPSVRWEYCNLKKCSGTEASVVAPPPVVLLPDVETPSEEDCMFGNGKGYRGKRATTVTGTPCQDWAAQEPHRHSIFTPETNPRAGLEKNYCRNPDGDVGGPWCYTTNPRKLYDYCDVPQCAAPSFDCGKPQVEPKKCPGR
T8 sequence (P00747 581-810 limits assumed): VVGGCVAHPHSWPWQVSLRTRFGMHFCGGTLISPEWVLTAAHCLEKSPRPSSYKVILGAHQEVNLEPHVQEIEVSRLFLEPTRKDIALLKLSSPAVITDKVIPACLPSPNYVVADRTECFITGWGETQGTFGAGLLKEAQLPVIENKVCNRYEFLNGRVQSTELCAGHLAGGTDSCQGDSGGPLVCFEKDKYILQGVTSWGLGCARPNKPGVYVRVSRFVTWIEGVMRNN
Test [16] is described as follows: Inhibition of bovine trypsin using Boc-QAR-MCA as substrate after 30 mins. Details: species or system Bos taurus. Put shortly:
as §3

Test [17] concerns the target T8, Plasminogen. As to the kind of experiment: Inhibition of human plasmin using Ac-RM(O2)YRpNA as substrate after 30 mins. Put shortly: as §2

Kallikrein-7, sequence (P49862 whole entry): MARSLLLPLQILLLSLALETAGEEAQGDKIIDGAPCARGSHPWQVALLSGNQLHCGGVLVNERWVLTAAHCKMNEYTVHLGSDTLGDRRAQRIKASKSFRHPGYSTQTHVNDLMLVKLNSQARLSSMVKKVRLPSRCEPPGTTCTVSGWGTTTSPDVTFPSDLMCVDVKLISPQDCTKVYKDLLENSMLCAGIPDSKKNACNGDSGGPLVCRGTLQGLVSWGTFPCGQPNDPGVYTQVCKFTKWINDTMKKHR

A word on the Ki: it is a dissociation constant, usually derived from enzyme kinetics or from competition with a known ligand. As to `CC[C@H](C)[C@@H]1NC(=O)[C@@H]2CCCN2C(=O)[C@@H]2CCCN2C(=O)[C@H]([C@@H](C)CC)NC(=O)[C@H](CO)NC(=O)[C@H](CCCCN)NC(=O)[C@H]([C@@H](C)O)NC(=O)[C@@H]2CSSC[C@H](NC1=O)C(=O)N[C@@H](Cc1ccccc1)C(=O)N1CCC[C@H]1C(=O)N[C@@H](CC(=O)O)C(=O)NCC(=O)N[C@@H](CCCNC(=N)N)C(=O)N2`, the Ki in test [1] is 0.0017 nM; at Cathepsin G, 730 nM.
As usually defined, the inhibition is the change of the read-out against control, counted positive when it falls. Take `CCCCC1NC(=O)[C@@H]2CSSC[C@H](NC(=O)[C@H]([C@@H](C)CC)NC(=O)[C@@H]3CCCN3C(=O)[C@@H]3CCCN3C(=O)[C@H](CC(=O)O)NC(=O)[C@H](CO)NC(=O)[C@H](Cc3ccccc3)NC1=O)C(=O)N[C@@H](Cc1ccccc1)C(=O)N1CCC[C@H]1C(=O)N[C@@H](CC(N)=O)C(=O)NCC(=O)N[C@@H]([C@@H](C)O)C(=O)N2` (stereo partly drawn) (cyclo(CFPNGTC[ξNle]FSDPPI); disulfide 1-7): the Ratio Ki was > 5900 in the test filed under Homo sapiens [2]; 83 in [3]; 4.5 in [5]; 76 in the test filed under Homo sapiens [6]; 5200 in the test listed under Homo sapiens [8]. Moreover, the Ki at Cathepsin G is 1.7 nM; at Chymase it was 7.7 nM; at Neutrophil elastase, 8900 nM; at Myeloblastin it was > 10000 nM; on Kallikrein-7, 130 nM; in [7] it was 140 nM. For the same molecule, the inhibition in test [4] is < 20%.
For the molecule `CCCCC1NC(=O)[C@@H]2CSSC[C@H](NC(=O)[C@H]([C@@H](C)CC)NC(=O)[C@@H]3CCCN3C(=O)[C@@H]3CCCN3C(=O)[C@H]([C@@H](C)CC)NC(=O)[C@H](CO)NC(=O)[C@H](Cc3ccccc3)NC1=O)C(=O)N[C@@H](Cc1ccccc1)C(=O)N1CCC[C@H]1C(=O)N[C@@H](CC(N)=O)C(=O)NCC(=O)N[C@@H]([C@@H](C)O)C(=O)N2` (stereo partly drawn) (cyclo(CFPNGTC[ξNle]FSIPPI); disulfide 1-7), the Ratio Ki in the test filed under Homo sapiens [2] was > 11000; in [3], 2.1; in the test listed under Homo sapiens [6], 78; in the test filed under Homo sapiens [8], 13000. Moreover, the inhibitory constant (Ki) on Cathepsin G is 0.89 nM; on Neutrophil elastase it was 12000 nM; on Myeloblastin it was > 10000 nM; at Kallikrein-7 it was 69 nM; in test [7], 1.9 nM. In addition, in test [4], the inhibition is < 20%.
For the molecule `CCCCC1NC(=O)[C@@H]2CSSC[C@H](NC(=O)[C@H]([C@@H](C)CC)NC(=O)[C@@H]3CCCN3C(=O)[C@@H]3CCCN3C(=O)[C@H](CC(=O)O)NC(=O)[C@H](CO)NC(=O)[C@H](Cc3ccc(NC(=N)N)cc3)NC1=O)C(=O)N[C@@H](Cc1ccccc1)C(=O)N1CCC[C@H]1C(=O)N[C@@H](CC(N)=O)C(=O)NCC(=O)N[C@@H]([C@@H](C)O)C(=O)N2` (stereo partly drawn) (cyclo(CFPNGTC[ξNle][Phe(4-guanidino)]SDPPI); disulfide 1-7), the inhibition (in the test listed under Bos taurus; against Prothrombin [9]; in test [4]; on Plasminogen [15]) was < 20% throughout. Besides, the Ratio Ki in the test listed under Homo sapiens [2] is > 6300; in the test filed under Homo sapiens [10] it was > 6300; in the test filed under Homo sapiens [11] it was > 6300; in [3], > 6300; in test [13] it was 360; in test [5], 12000. In addition, the Ratio Ki in the test filed under Homo sapiens [6] came to 460; in the test filed under Homo sapiens [8] it was 27000. In addition, the Ki on Cathepsin G is 1.6 nM; on Chymase, 19600 nM; at Prothrombin [14], > 10000 nM; at Neutrophil elastase, 43000 nM; in test [16] it was 580 nM; at Myeloblastin, > 10000 nM. For the same molecule, the results for the Ki (at Kallikrein-7; on Plasminogen [17]; in [7]) were 740 nM, > 10000 nM and > 10000 nM, respectively. The inhibition result in test [12] was “Active”.
On Cathepsin G, `CC[C@H](C)[C@@H]1NC(=O)[C@@H]2CCCN2C(=O)[C@@H]2CCCN2C(=O)[C@H](CC(=O)O)NC(=O)[C@H](CO)NC(=O)[C@H](CCCNC(=N)N)NC(=O)[C@H]([C@@H](C)O)NC(=O)[C@@H]2CSSC[C@H](NC1=O)C(=O)N[C@@H](CC(N)=O)C(=O)N1CCC[C@H]1C(=O)N[C@@H](CC(N)=O)C(=O)NCC(=O)N[C@@H]([C@@H](C)O)C(=O)N2` (cyclo(CNPNGTCTRSDPPI); disulfide 1-7) returned a Ki of 12 nM.
Still for that read-out and setting: next, `CC[C@H](C)[C@@H]1NC(=O)[C@@H]2CCCN2C(=O)[C@@H]2CCCN2C(=O)[C@H]([C@@H](C)CC)NC(=O)[C@H](CO)NC(=O)[C@H](CCCNC(=N)N)NC(=O)[C@H]([C@@H](C)O)NC(=O)[C@@H]2CSSC[C@H](NC1=O)C(=O)N[C@@H](CC(N)=O)C(=O)N1CCC[C@H]1C(=O)N[C@@H](CC(N)=O)C(=O)NCC(=O)N[C@@H]([C@@H](C)O)C(=O)N2` (cyclo(CNPNGTCTRSIPPI); disulfide 1-7): 490 nM.
